RAD52 inh: RAD52 DNA annealing inhibitors, primary screen, biochemical, FRET, single point, set 2; inhibition, % at 18.7 µM; AID 651710, 2012; DNA repair protein RAD52 homolog (Homo sapiens), P43351; hit rate 0.46% among 360,000; recombinant RAD52 DNA annealing, FRET fluorescence;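 active = every replicate showing at least 50% inhibition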
RAD54 branch: inhibitors of human RAD54 branch migration, primary screen, biochemical, fluorescence, single point | RAD54 Holliday junction branch migration, FAM/BHQ fluorescence | hit rate 0.14% among 360,000 | DNA repair and recombination protein RAD54-like (Homo sapiens), Q92698 | AID 602329, 2012 | inhibition, % at 10.4 µM;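 active = mean normalized replicate activity at least 40 and at least half of replicates scoring 40 or more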;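 note: 0% = median of neutral control wells and 100% = median of positive control wells; inhibitors cause a drop in the FAM fluorescence signal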
MLL AF4-AF9 inh: inhibitors of AF4 peptide binding to AF9, primary screen, biochemical, AlphaScreen, biotin-AF4 peptide, FLAG-AF9, single point. Protein AF-9 (Homo sapiens), P42568. inhibition, % at 10 µM. hit rate 0.47% among 350,000. AID 651704, 2012;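 active = every replicate reaching a set inhibition limit, whatever the replicate mean, cut at about 25% in these data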;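 note: 0% = plate neutral control median and 100% = total signal loss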
Target sequence (P42568 whole entry, looked up): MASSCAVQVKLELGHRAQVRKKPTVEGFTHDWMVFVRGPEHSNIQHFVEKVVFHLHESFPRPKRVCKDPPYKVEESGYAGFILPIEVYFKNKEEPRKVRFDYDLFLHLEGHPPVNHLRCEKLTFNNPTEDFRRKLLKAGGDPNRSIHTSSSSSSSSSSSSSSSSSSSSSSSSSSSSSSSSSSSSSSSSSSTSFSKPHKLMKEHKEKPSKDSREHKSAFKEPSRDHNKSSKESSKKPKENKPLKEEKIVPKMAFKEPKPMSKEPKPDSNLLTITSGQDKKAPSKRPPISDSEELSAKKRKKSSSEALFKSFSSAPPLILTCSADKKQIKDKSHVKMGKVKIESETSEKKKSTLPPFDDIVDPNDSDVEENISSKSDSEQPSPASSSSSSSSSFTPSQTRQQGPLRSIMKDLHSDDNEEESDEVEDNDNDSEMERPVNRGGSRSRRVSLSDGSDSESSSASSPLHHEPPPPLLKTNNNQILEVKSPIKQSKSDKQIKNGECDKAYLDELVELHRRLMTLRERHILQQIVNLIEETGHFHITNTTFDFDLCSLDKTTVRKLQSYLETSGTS
E-sel inducer: E-selectin induction in HUVECs, primary screen, imaging, HUVEC, immunofluorescence imaging, single point | P16581 | normalized: neutral wells 0, TNF-alpha wells 100 | activation, % at 7.58 µM | hit rate 0.37% among 260,000 | AID 686992, 2013;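 active = mean E-selectin-positive cell signal at least 10% of the positive control, reached in at least 60% of replicates, without over 20% cell loss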
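System: HUVEC / Compound: single concentration / Signal: immunofluorescence imaging / Read-out: percent E-selectin-positive cells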
rRNA inh HTS: reduced GFP signal of wild-type E. coli, primary screen, bacterial rRNA inhibitor project, GFP/RFP fluorescence, OD600, single point. GFP signal change (wild-type ribosome), % (test concentration not listed). E. coli WT GFP vs humanized-ribosome RFP mutants, 24 h; stronger effect = lower value; DMSO median 0, no signal -100. hit rate 1.6% among 350,000;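 active = significant combined selectivity score with lowered wild-type GFP, culture density cut under 30%, mutant RFP and density less affected; inactive = any of these conditions unmet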
INS-1E GSIS act: GLuc luminescence reporter in INS-1E cells, primary screen for activators of glucose-dependent secretion of insulin. INS-1E GLuc reporter insulin secretion, 2-3 h. activation, % at 16.6 µM. hit rate 0.61% among 370,000. AID 743287, 2014;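 active = lowest replicate activation of at least 40%, so every replicate reaches that level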;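 note: 0% = median of neutral control wells and 100% = median of IBMX positive control wells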
* hit, by the source's call; · = not tested or not shown. Only some compounds are listed: those with a hit (about 2.6% of all), similar ones and a draw of the others.

SMILES	RAD52 inh	RAD54 branch	MLL AF4-AF9 inh	E-sel inducer	rRNA inh HTS	INS-1E GSIS act
COc1cc(C=NNc2ccc(S(=O)(=O)Nc3ccccc3C(=O)O)cc2[N+](=O)[O-])ccc1O	-2	-15	9	·	-6	0
CC(C)C(OC(=O)c1ccccc1)c1nccc2ccccc12 (centres undefined)	-4	2	-4	·	-28*	-4
Cn1c(N)c(C(=O)COC(=O)CCc2ccccc2)c(=O)n(C)c1=O	-5	8	1	107*	-14	-3
C[C@H]1CN([C@@H](C)CO)C(=O)c2cc(-c3ccncc3)cnc2O[C@@H]1CN(C)C(=O)Cc1cccnc1	·	-6	·	18	4	-1
CCCN1C[C@@H](C)[C@@H](OC)CN(C)C(=O)c2ccc(NC(=O)Nc3cccc(OC)c3)cc2OC[C@@H]1C	68*	-8	-3	0	1	-5
COc1ccc(S(=O)(=O)N(C)C[C@@H]2Oc3ccc(NS(=O)(=O)c4ccc(C)cc4)cc3C(=O)N([C@H](C)CO)C[C@@H]2C)cc1	4	·	-2	1	-3	-16
Cc1ccccc1-c1ccc2c(c1)O[C@H](CN(C)C)[C@@H](C)CN([C@@H](C)CO)S2(=O)=O	18	-2	2	0	-1	15
COc1ccc(Nc2c([N+](=O)[O-])ccc3c2=NC2(CCCCC2)N=3)cc1	-13	2	34*	·	-15	-6
O=C(CSc1ccc(-c2ccc(F)cc2)nn1)NCC1CCCO1 (centres undefined)	-3	3	0	0	2	-8
C=CCNC(=O)[C@@H]1[C@H]2C(=O)O[C@H](c3ccccc3)[C@H](c3ccccc3)N2[C@H](c2ccccc2OCCO)[C@@]12C(=O)N(C(=O)OCCOC)c1ccccc12	11	-3	-1	·	·	·
CC(=O)c1ccc(N(C(=O)CNC(=O)c2ccco2)C(C(=O)NC2CCCC2)c2ccc(C)o2)cc1 (centres undefined)	-10	2	-3	33*	1	10
COc1ccc(-c2sc3ccccc3c2-c2ccc(OCCN(C)C)cc2)cc1	-54	6	24	·	-59	25
CC(C)CC#Cc1ccc2c(c1)O[C@@H](CN(C)C(=O)CN(C)C)[C@H](C)CN([C@H](C)CO)S2(=O)=O	20	8	3	0	6	-7
Cc1onc(-c2c(F)cccc2Cl)c1C(=O)Nc1ccccc1N1CCOCC1	1	1	·	0	-28*	-34
O=C(c1ccc(Cl)c([N+](=O)[O-])c1)N(Cc1ccco1)C1CCS(=O)(=O)C1 (centres undefined)	-11	-8	2	·	4	43*
Cc1cc2nc(-c3ccccc3O)[nH]c2cc1C	-21	-1	1	0	13	40*
Cc1cc(N/N=C/c2ccccc2)nc(NCc2ccccc2)n1	-20	-3	5	·	-35*	-23
O=C(CCN1CCCCC1)N[C@@H]1CC[C@H](CCNS(=O)(=O)c2ccc(Cl)cc2)O[C@H]1CO	8	6	4	-2	1	-8
CCN(CC)Cc1cc(Nc2c3ccccc3nc3c4ccccc4n(C)c23)cc(CN(CC)CC)c1O	106*	·	55*	0	-23	-30
C/C=C/c1ccc2c(c1)O[C@H](CN(C)C(C)=O)[C@@H](C)CN([C@@H](C)CO)S2(=O)=O	18	2	-1	2	-1	4
COc1ccc(C(=O)NNC(=S)NC(=O)c2cccc([N+](=O)[O-])c2)cc1	-13	6	-4	8	-26*	-13
COc1ccc(NS(=O)(=O)c2ccc(-c3ccccn3)s2)cc1	4	1	-4	2	·	-5
CN(C)CCCN1c2ccccc2Sc2ccc3ccccc3c21	21	·	30*	0	-62	-26
OC(c1ccccc1)(c1ccccc1)C1CCN(CCCOc2ccc(C(F)(F)F)cc2)CC1	17	·	0	0	-57	654*
N#C/C(=C\c1cn(Cc2ccccc2F)c2ccccc12)C(=O)NCc1ccco1	·	·	·	·	·	56*

High-throughput results: PubChem, Broad Institute
